In ChEMBL document CHEMBL1125603, “2-Chloro-1-(2,4-dichlorophenyl)-3-(1H-imidazol-1-yl)-2-phenylpropan-1-one hydrochloride, a novel, nonmutagenic antibacterial with specific activity against anaerobic bacteria” (1991):
≈ marks a conversion by molar mass, not a printed value.

Columns and labels:
Type in all cases: functional
[1] = system: Finegoldia magna; experiment: Minimum inhibitory concentration against Peptococcus magnus(in vitro)
Outline: (§1)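 Broth microdilution: drug stock of 200 μg/mL in 20% polyethylene glycol 200/water, serially diluted 2-fold in the wells to final concentrations of 0.8–100 μg/mL. Final inoculum was 10⁸ organisms/mL. Plates were held at 37 °C for 48 h, in an anaerobic chamber for anaerobes or a conventional incubator for aerobes. MIC was then read.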

[2] = system: Anaerococcus prevotii; experiment: Minimum inhibitory concentration against Peptococcus prevotti(in vitro); outline: as §1
[3] = system: Streptococcus pyogenes; experiment: Minimum inhibitory concentration against Streptococcus pyogenes(ATCC 19615)(in vitro); outline: as §1
[4] = system: Bacteroides fragilis; experiment: Minimum inhibitory concentration against Bacteroides fragilis(NCTC 9344)(in vitro); outline: as §1
[5] = system: Klebsiella pneumoniae; experiment: Minimum inhibitory concentration against Klebsiella pneumoniae (ATCC 13883)(in vitro); outline: as §1
[6] = system: Pseudomonas aeruginosa; experiment: Minimum inhibitory concentration against Pseudomonas aeruginosa (ATCC 27853)(in vitro); outline: as §1
[7] = system: Bacteroides fragilis; experiment: Minimum inhibitory concentration against Bacteroides fragilis (WSI)(in vitro); outline: as §1
[8] = system: Fusobacterium necrophorum; experiment: Minimum inhibitory concentration against Fusobacterium necrophorum (ATCC 11295)(in vitro); outline: as §1
[9] = system: Clostridium perfringens; experiment: Minimum inhibitory concentration against Clostridium perfringens (NCTC 523)(in vitro)
Outline: (§2)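 Broth microdilution MIC in 96-well plates. Drugs dissolved in 20% polyethylene glycol 200/water (stock 200 μg/mL), then serially diluted 2-fold in the wells to final concentrations of 0.8–100 μg/mL. Final inoculum 10⁸ organisms/mL. Plates incubated 48 h at 37 °C in an anaerobic chamber before the MIC was read.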

[10] = system: Cutibacterium acnes; experiment: Minimum inhibitory concentration against Propionibacterium acnes(NCTC 7337)(in vitro); outline: as §1
[11] = system: Staphylococcus aureus; experiment: Minimum inhibitory concentration against Staphylococcus aureus(ATCC 25923)(in vitro); outline: as §1
[12] = system: Cutibacterium acnes; experiment: Minimum inhibitory concentration against Propionibacterium acnes(NCTC 737)(in vitro); outline: as §1
[13] = system: Peptostreptococcus anaerobius; experiment: Minimum inhibitory concentration against Peptostreptococcus anaerobius(in vitro); outline: as §1
[14] = system: Bacteroides fragilis; experiment: Minimum inhibitory concentration against Bacteroides fragilis (MZ-R)(in vitro); outline: as §1
[15] = system: Bacteroides fragilis; experiment: Minimum inhibitory concentration against Bacteroides fragilis(NCTC 10581)(in vitro); outline: as §1
[16] = system: Clostridium perfringens; experiment: Minimum inhibitory concentration against Clostridium perfringens (NCTC 8237)(in vitro); outline: as §2
[17] = system: Proteus vulgaris; experiment: Minimum inhibitory concentration against Proteus vulgaris(ATCC 13315)(in vitro); outline: as §1
[18] = system: Escherichia coli; experiment: Minimum inhibitory concentration against Escherichia coli(ATCC 25922)(in vitro); outline: as §1
[19] = system: Bacteroides fragilis; experiment: Minimum inhibitory concentration against Bacteroides fragilis(NCTC 9343)(in vitro); outline: as §1

| Compound | MIC [1] [µg/mL] | MIC [2] [µg/mL] | MIC [3] [µg/mL] | MIC [4] [µg/mL] | MIC [5] [µg/mL] | MIC [6] [µg/mL] | MIC [7] [µg/mL] | MIC [8] [µg/mL] | MIC [9] [µg/mL] | MIC [10] [µg/mL] | MIC [11] [µg/mL] | MIC [12] [µg/mL] | MIC [13] [µg/mL] | MIC [14] [µg/mL] | MIC [15] [µg/mL] | MIC [16] [µg/mL] | MIC [17] [µg/mL] | MIC [18] [µg/mL] | MIC [19] [µg/mL] |
| --- | --- | --- | --- | --- | --- | --- | --- | --- | --- | --- | --- | --- | --- | --- | --- | --- | --- | --- | --- |
| O=C(c1ccc(Cl)cc1Cl)C(Br)(Cn1ccnc1)c1ccccc1 (stereo unspecified) | 1.5 (≈ 3.54 µM) | 1.5 (≈ 3.54 µM) | < 0.8 | < 0.8 | > 100 | > 100 | < 0.8 | < 0.8 | < 0.8 | < 0.8 | 1.5 (≈ 3.54 µM) | < 0.8 | 1.5 (≈ 3.54 µM) | < 0.8 | < 0.8 | < 0.8 | 12.5 (≈ 29.5 µM) | > 100 | < 0.8 |
| Cc1ncc([N+](=O)[O-])n1CCO [METRONIDAZOLE] | < 0.8 | 1.5 (≈ 8.76 µM) | – | < 0.8 | – | – | 1.5 (≈ 8.76 µM) | < 0.8 | < 0.8 | > 100 | – | > 100 | < 0.8 | 6.2 (≈ 36.2 µM) | < 0.8 | < 0.8 | – | – | < 0.8 |
| O=C(c1ccc(Cl)cc1Cl)C(F)(Cn1ccnc1)c1ccccc1 (stereo unspecified) | 25 (≈ 68.8 µM) | 6.2 (≈ 17.1 µM) | 6.2 (≈ 17.1 µM) | 50 (≈ 138 µM) | > 100 | > 100 | 50 (≈ 138 µM) | 25 (≈ 68.8 µM) | 3.1 (≈ 8.53 µM) | 25 (≈ 68.8 µM) | 50 (≈ 138 µM) | 25 (≈ 68.8 µM) | 25 (≈ 68.8 µM) | 50 (≈ 138 µM) | 50 (≈ 138 µM) | 3.1 (≈ 8.53 µM) | > 100 | > 100 | 50 (≈ 138 µM) |
| O=C(c1ccc(Cl)cc1Cl)C(Cl)(Cn1ccnc1)c1ccccc1 (stereo unspecified) | < 0.8 | < 0.8 | 1.5 (≈ 3.95 µM) | < 0.8 | > 100 | > 100 | < 0.8 | < 0.8 | < 0.8 | < 0.8 | 25 (≈ 65.8 µM) | < 0.8 | < 0.8 | < 0.8 | < 0.8 | < 0.8 | > 100 | > 100 | < 0.8 |
| POLYMYXIN B | – | – | 1.5 | – | < 0.8 | 3.1 | – | – | – | – | 25 | – | – | – | – | – | 1.5 | < 0.8 | – |
| O=C(c1ccc(Cl)cc1Cl)C(Cn1ccnc1)c1ccccc1 (stereo unspecified) | < 0.8 | < 0.8 | < 0.8 | < 0.8 | > 100 | > 100 | < 0.8 | < 0.8 | < 0.8 | < 0.8 | < 0.8 | < 0.8 | < 0.8 | < 0.8 | < 0.8 | < 0.8 | 6.2 (≈ 18 µM) | > 100 | < 0.8 |
| O=C(c1ccc(Cl)cc1Cl)C(O)(Cn1ccnc1)c1ccccc1 (stereo unspecified) | > 100 | 12.5 (≈ 34.6 µM) | – | > 100 | > 100 | – | > 100 | > 100 | 12.5 (≈ 34.6 µM) | 50 (≈ 138 µM) | 25 (≈ 69.2 µM) | 100 (≈ 277 µM) | 50 (≈ 138 µM) | > 100 | 50 (≈ 138 µM) | 25 (≈ 69.2 µM) | > 100 | > 100 | > 100 |
| C=C(C(=O)c1ccc(Cl)cc1Cl)c1ccccc1 | < 0.8 | < 0.8 | < 0.8 | < 0.8 | > 100 | > 100 | < 0.8 | < 0.8 | < 0.8 | < 0.8 | < 0.8 | < 0.8 | < 0.8 | < 0.8 | < 0.8 | < 0.8 | 6.2 (≈ 22.4 µM) | > 100 | < 0.8 |
